Source: ChEMBL document CHEMBL1147862, “Studies on synthesis and pharmacological activities of 3,6-disubstituted-1,2,4-triazolo[3,4-b]-1,3,4-thiadiazoles and their dihydro analogues” (2007)

How the values were obtained:
Type in all cases: functional
Mus musculus [1] = experiment: Analgesic activity in Swiss mouse assessed as increase in reaction time at 20 mg/kg, po after 30 mins by Eddy's hot plate technique
Procedure, shortened: (§1)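 Swiss mice of either sex, 25–35 g, placed one at a time on a hot plate held at 55 °C. End point is paw licking or jumping, whichever comes first, with a 15 s cut-off to avoid paw injury. Reaction time is recorded and reported as percent increase in reaction time.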

Mus musculus [2] = experiment: Analgesic activity in Swiss mouse assessed as increase in reaction time at 20 mg/kg, po after 60 mins by Eddy's hot plate technique; procedure, shortened: as §1
Mus musculus [3] = experiment: Analgesic activity in Swiss mouse assessed as increase in reaction time at 20 mg/kg, po after 90 mins by Eddy's hot plate technique; procedure, shortened: as §1
Candida albicans [4] = experiment: Antifungal activity against Candida albicans at 10 ug/ml by paper disc method; conditions: read-out: IZ
Candida albicans [5] = experiment: Antifungal activity against Candida albicans at 20 ug/ml by paper disc method; conditions: read-out: IZ
Candida albicans [6] = experiment: Antifungal activity against Candida albicans at 30 ug/ml by paper disc method; conditions: read-out: IZ
Aspergillus niger [7] = experiment: Antifungal activity against Aspergillus niger at 10 ug/ml by paper disc method; conditions: read-out: IZ
Aspergillus niger [8] = experiment: Antifungal activity against Aspergillus niger at 20 ug/ml by paper disc method; conditions: read-out: IZ
Aspergillus niger [9] = experiment: Antifungal activity against Aspergillus niger at 30 ug/ml by paper disc method; conditions: read-out: IZ
Escherichia coli [10] = experiment: Antibacterial activity against Escherichia coli at 10 ug/ml by agar plate diffusion technique; conditions: read-out: IZ
Escherichia coli [11] = experiment: Antibacterial activity against Escherichia coli at 20 ug/ml by agar plate diffusion technique; conditions: read-out: IZ
Escherichia coli [12] = experiment: Antibacterial activity against Escherichia coli at 30 ug/ml by agar plate diffusion technique; conditions: read-out: IZ
Pseudomonas aeruginosa [13] = experiment: Antibacterial activity against Pseudomonas aeruginosa at 10 ug/ml by agar plate diffusion technique; conditions: read-out: IZ
Pseudomonas aeruginosa [14] = experiment: Antibacterial activity against Pseudomonas aeruginosa at 20 ug/ml by agar plate diffusion technique; conditions: read-out: IZ
Pseudomonas aeruginosa [15] = experiment: Antibacterial activity against Pseudomonas aeruginosa at 30 ug/ml by agar plate diffusion technique; conditions: read-out: IZ
Bacillus subtilis [16] = experiment: Antibacterial activity against Bacillus subtilis at 10 ug/ml by agar plate diffusion technique; conditions: read-out: IZ
Bacillus subtilis [17] = experiment: Antibacterial activity against Bacillus subtilis at 20 ug/ml by agar plate diffusion technique; conditions: read-out: IZ
Bacillus subtilis [18] = experiment: Antibacterial activity against Bacillus subtilis at 30 ug/ml by agar plate diffusion technique; conditions: read-out: IZ
Staphylococcus aureus [19] = experiment: Antibacterial activity against Staphylococcus aureus at 10 ug/ml by agar plate diffusion technique; conditions: read-out: IZ
Staphylococcus aureus [20] = experiment: Antibacterial activity against Staphylococcus aureus at 20 ug/ml by agar plate diffusion technique; conditions: read-out: IZ
Staphylococcus aureus [21] = experiment: Antibacterial activity against Staphylococcus aureus at 30 ug/ml by agar plate diffusion technique; conditions: read-out: IZ
Rattus norvegicus [22] = experiment: Antiinflammatory activity in Wistar Albino rat assessed as inhibition of carrageenan-induced paw oedema at 20 mg/kg after 1 hr relative to control
Procedure, shortened: (§2)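 Wistar albino rats, 150–200 g, six per group, dosed orally with a 20 mg/kg suspension; control gets 0.1 ml 1% gum acacia. After 30 min, 0.1 ml 1% carrageenan in saline is injected subplantar into the right hind paw. Paw volume is read by plethysmograph at 0–4 h. Inhibition = 100(1 − Vtest/Vcontrol) on mean volume increase.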

Rattus norvegicus [23] = experiment: Antiinflammatory activity in Wistar Albino rat assessed as inhibition of carrageenan-induced paw oedema at 20 mg/kg after 2 hrs relative to control; procedure, shortened: as §2
Rattus norvegicus [24] = experiment: Antiinflammatory activity in Wistar Albino rat assessed as inhibition of carrageenan-induced paw oedema at 20 mg/kg after 3 hrs relative to control; procedure, shortened: as §2
Rattus norvegicus [25] = experiment: Antiinflammatory activity in Wistar Albino rat assessed as inhibition of carrageenan-induced paw oedema at 20 mg/kg after 4 hrs relative to control; procedure, shortened: as §2

Row | SMILES | Activity (Mus musculus [1]) [%] | Activity (Mus musculus [2]) [%] | Activity (Mus musculus [3]) [%] | zone of inhibition at 10 µg/mL (Candida albicans [4]) [mm] | zone of inhibition at 20 µg/mL (Candida albicans [5]) [mm] | zone of inhibition at 30 µg/mL (Candida albicans [6]) [mm] | zone of inhibition at 10 µg/mL (Aspergillus niger [7]) [mm] | zone of inhibition at 20 µg/mL (Aspergillus niger [8]) [mm] | zone of inhibition at 30 µg/mL (Aspergillus niger [9]) [mm] | zone of inhibition at 10 µg/mL (Escherichia coli [10]) [mm] | zone of inhibition at 20 µg/mL (Escherichia coli [11]) [mm] | zone of inhibition at 30 µg/mL (Escherichia coli [12]) [mm] | zone of inhibition at 10 µg/mL (Pseudomonas aeruginosa [13]) [mm] | zone of inhibition at 20 µg/mL (Pseudomonas aeruginosa [14]) [mm] | zone of inhibition at 30 µg/mL (Pseudomonas aeruginosa [15]) [mm] | zone of inhibition at 10 µg/mL (Bacillus subtilis [16]) [mm] | zone of inhibition at 20 µg/mL (Bacillus subtilis [17]) [mm] | zone of inhibition at 30 µg/mL (Bacillus subtilis [18]) [mm] | zone of inhibition at 10 µg/mL (Staphylococcus aureus [19]) [mm] | zone of inhibition at 20 µg/mL (Staphylococcus aureus [20]) [mm] | also measured
1 | COc1ccc2[nH]cc(Cc3nn4c(Cc5ccc(OC)c(OC)c5)nnc4s3)c2c1 | 11.92 | 19.06 | 28.32 | 4.12 | 8.3 | 10 | 4.24 | 8.1 | 10.4 | 4.72 | 8.49 | 12.9 | 4.9 | 8.42 | 12.3 | 4.92 | 8.18 | 13.7 | 4.82 | 8.39 | zone of inhibition at 30 µg/mL (Staphylococcus aureus [21]): 13.6 mm; inhibition in vivo at 20 mg/kg (Rattus norvegicus [22]): 4.11%; inhibition in vivo at 20 mg/kg (Rattus norvegicus [23]): 11.6%; inhibition in vivo at 20 mg/kg (Rattus norvegicus [24]): 19.1%; inhibition in vivo at 20 mg/kg (Rattus norvegicus [25]): 29.6%
2 | COc1ccc(Cc2nnc3sc(-c4cc(O)nc(O)c4)nn23)cc1OC | 5.71 | 14.1 | 23.45 | 3.82 | 6.82 | 13.9 | 4.16 | 7.84 | 11.9 | 4.26 | 8.1 | 13.3 | 4.63 | 8.9 | 13.1 | 4.58 | 8.12 | 13.9 | 4.61 | 8.93 | zone of inhibition at 30 µg/mL (Staphylococcus aureus [21]): 13.9 mm; inhibition in vivo at 20 mg/kg (Rattus norvegicus [22]): 10.5%; inhibition in vivo at 20 mg/kg (Rattus norvegicus [23]): 12.9%; inhibition in vivo at 20 mg/kg (Rattus norvegicus [24]): 17.1%; inhibition in vivo at 20 mg/kg (Rattus norvegicus [25]): 20.8%
3 | COc1ccc(Cc2nnc3n2NC(c2ccco2)S3)cc1OC (stereo not given) | 5.36 | 17.26 | 25.11 | 5.48 | 10.4 | 14.7 | 4.8 | 6.96 | 12.3 | 4.29 | 7.49 | 14.2 | 3.73 | 7.11 | 12.7 | 3.8 | 6.65 | 12.2 | 3.7 | 7.31 | zone of inhibition at 30 µg/mL (Staphylococcus aureus [21]): 11.8 mm; inhibition in vivo at 20 mg/kg (Rattus norvegicus [22]): 12%; inhibition in vivo at 20 mg/kg (Rattus norvegicus [23]): 17.5%; inhibition in vivo at 20 mg/kg (Rattus norvegicus [24]): 21.1%; inhibition in vivo at 20 mg/kg (Rattus norvegicus [25]): 24.6%
4 | Cc1occc1-c1nnc2sc(Cc3c[nH]c4ccccc34)nn12 | 6.66 | 22.22 | 35.33 | 5.38 | 9.3 | 12.7 | 5.6 | 8.74 | 13.2 | 5.78 | 9.18 | 13.6 | 4.85 | 8.9 | 13.5 | 5.67 | 8.75 | 13.8 | 5.12 | 8.19 | zone of inhibition at 30 µg/mL (Staphylococcus aureus [21]): 13.5 mm; inhibition in vivo at 20 mg/kg (Rattus norvegicus [22]): 16%; inhibition in vivo at 20 mg/kg (Rattus norvegicus [23]): 21.5%; inhibition in vivo at 20 mg/kg (Rattus norvegicus [24]): 26.5%; inhibition in vivo at 20 mg/kg (Rattus norvegicus [25]): 30%
5 | COc1ccc(Cl)c(-c2nnc3n2NC(c2cccn2C)S3)c1 (stereo not given) | 4.38 | 6.2 | 19.67 | 4.3 | 7.4 | 12.6 | 4.71 | 7.65 | 12.9 | 3.82 | 6.9 | 10.1 | 3.9 | 7.1 | 11.9 | 3.6 | 6.82 | 9.33 | 3.82 | 6.1 | zone of inhibition at 30 µg/mL (Staphylococcus aureus [21]): 11 mm; inhibition in vivo at 20 mg/kg (Rattus norvegicus [22]): 14.1%; inhibition in vivo at 20 mg/kg (Rattus norvegicus [23]): 16.8%; inhibition in vivo at 20 mg/kg (Rattus norvegicus [24]): 18.5%; inhibition in vivo at 20 mg/kg (Rattus norvegicus [25]): 20.7%
6 | Cc1occc1-c1nnc2n1NC(c1ccc([N+](=O)[O-])o1)S2 (stereo not given) | 5.34 | 15.68 | 26.85 | 5.89 | 11.1 | 15.8 | 5.48 | 10.4 | 15.3 | 5.78 | 11 | 16.9 | 6.12 | 11.8 | 17.1 | 6.25 | 11.5 | 17.2 | 6.11 | 11.5 | zone of inhibition at 30 µg/mL (Staphylococcus aureus [21]): 17.5 mm; inhibition in vivo at 20 mg/kg (Rattus norvegicus [22]): 15.6%; inhibition in vivo at 20 mg/kg (Rattus norvegicus [23]): 18.1%; inhibition in vivo at 20 mg/kg (Rattus norvegicus [24]): 22.8%; inhibition in vivo at 20 mg/kg (Rattus norvegicus [25]): 24.9%
